Screening results from PubChem.
Compounds with a hit are over-represented: about 2.4% of the library has one in this group of screens.
ANO1 block – TMEM16A chloride channel inhibitors, primary screen, cell-based, HTS. 310,000 tested, 1.2% active. normalized B-score (activity score, 25-100; higher = stronger inhibition) at 10 µM. Anoctamin-1 (Mus musculus), Q8BHY3. HEK293 TMEM16A/YFP iodide influx fluorescence, ionomycin;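 active = ratio plate-corrected score three or more library SD toward inhibition, starting fluorescence score within five deviations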;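 note: score derived from kinetic fluorescence span divided by baseline fluorescence per well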
UBC13 inh – UBC13 polyubiquitin chain formation inhibitors, primary screen, biochemical, TR-FRET, uHTS | Ubiquitin-conjugating enzyme E2 N (Homo sapiens), P61088 | inhibition, % at 20 µM | 330,000 tested, 0.47% active; in the data active = inhibition above about 45%, passing the limit was not always enough
Apaf-1 inh – inhibitors of human Apaf-1 apoptosome, primary screen, biochemical, DEVD-Rh110 fluorescence, uHTS; Apoptotic protease-activating factor 1 (Homo sapiens), O14727; reconstituted apoptosome caspase-3 activity; inhibition, % at 20 µM; 330,000 tested, 0.71% active; AID 489030, 2010; active = inhibition of at least 40% at 20 µM
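Assay system – apoptosome proteins · Medium – Hepes buffer, pH 7.5 · Also added – cytochrome c with DEVD-Rh110 · Timing – 30 min compound preincubation, 50 min activation, room temperature · Detection – Rh110 fluorescence, excitation 480 nm, emission 540 nm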
FID counter – compounds displacing fluorescent DNA intercalator, primary screen, artefact control for HCV NS3 helicase inhibitor project, biochemical, FID fluorescence. DNA fluorescent intercalator displacement. inhibition, % at 7.9 µM. 290,000 tested, 0.17% active; in the data active = inhibition above about 37%;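 note: higher means more ethidium bromide displaced from hairpin DNA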
TMEM16A act – TMEM16A chloride channel activators or potentiators, primary screen, cell-based, HTS | B-score at 10 µM | 340,000 tested, 0.3% active | HEK293 TMEM16A/YFP-H148Q/I152L, iodide quench fluorescence; stronger effect = lower value | Anoctamin-1 (Mus musculus), Q8BHY3;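 active = fluorescence-ratio B-score plate-corrected deviation score at least 3 library SD below zero, with starting fluorescence score within 5 deviations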;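 note: channel opened by trigger with iodide after compound preincubation; score built on the fluorescence ratio of max minus min over baseline; more negative score means more quench and so TMEM16A activation or potentiation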
Apaf-1 inh conf – Apaf-1 inhibitors, single-dose retest, confirmation, biochemical, fluorescence, DEVD-Rh110, 20 µM. reconstituted apoptosome, caspase-3 DEVD-Rh110 fluorescence. shares compounds with Apaf-1 inh. 1,800 tested, 25% active. AID 504614, 2011. inhibition, % at 20 µM;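 active = mean inhibition of at least 40% at 20 µM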
Rh110 quench – Rh110 fluorescence interference by putative Apaf-1 inhibitors, confirmation, artefact control for Apaf-1 inhibitor project, biochemical, 20 µM | shares compounds with Apaf-1 inh | quenched caspase reaction | activation (fluorescence interference), % at 20 µM | 1,800 tested, under 10 active;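 active = signal rise of 40% or more at 20 µM, treated as a fluorescence artifact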
Apaf1 inh interf – fluorescence interference of Apaf-1 inhibitor hits, dose response, artefact control for Apaf-1 inhibitor project. shares compounds with Apaf-1 inh. fluorescence interference counterscreen, Apaf-1 assay format. IC50, µM. 460 tested, under 10 active; call rule not given here
Large screens that a line does not name were inactive (follow-up assays come after a bar, where shown).

CC1(C)C=C2C(=NN(c3ccccc3)C(N)=C2C#N)CO1	Apaf-1 inh 47 | Apaf-1 inh conf 98 | Rh110 quench inactive | Apaf1 inh interf inactive
COCCN1C=C2C(=O)C(C)(OC(=O)CCC(=O)OC)C(=O)C(Br)=C2C=C1c1ccc(OC)cc1 (stereo not drawn)	Apaf-1 inh 77.1 (no result: FID counter) | Apaf-1 inh conf 84.1 | Rh110 quench inactive
CC(=O)c1cc(O)c2ccccc2c1O	Apaf-1 inh 58.0 | Apaf-1 inh conf inactive | Rh110 quench inactive
O=C(/C=C/c1ccccc1)Nc1ccc(C(=O)N2CCCCC2)cc1	none
COc1cc(-c2c(C#N)c(=O)[nH]c3c2c(C)nn3-c2ccccc2)ccc1O	Apaf-1 inh 42.1 | Apaf-1 inh conf 43.3 | Rh110 quench inactive | Apaf1 inh interf inactive
CCOc1ccc(OCCSc2ccc(S(=O)(=O)N3CCN(C)CC3)cn2)cc1	Apaf-1 inh 55.0 (no result: ANO1 block, FID counter) | Apaf-1 inh conf inactive | Rh110 quench inactive
COc1ccc2nc3cccc(OC)c3nc2c1	Apaf-1 inh 97 | Apaf-1 inh conf inactive | Rh110 quench inactive
O=C(CNc1cccc2ccccc12)N/N=C/C(Br)=C/c1ccccc1	Apaf-1 inh 65 | Apaf-1 inh conf inactive | Rh110 quench inactive
C=CCN1C=C2C(=O)C(C)(OC(=O)CCC(=O)OC)C(=O)C(Br)=C2C=C1c1ccc(OC)cc1 (stereo not drawn)	Apaf-1 inh 67.2 (no result: FID counter) | Apaf-1 inh conf 60.7 | Rh110 quench inactive | Apaf1 inh interf inactive
CSc1ccccc1OCc1cc(C(=O)NC2CCOC2)no1 (stereo not drawn)	none
CCc1ccc(S(=O)(=O)/N=C2\C=C(NS(=O)(=O)c3ccccc3)C(=O)c3ccccc32)cc1	Apaf-1 inh 57 (no result: ANO1 block) | Apaf-1 inh conf 51 | Rh110 quench inactive | Apaf1 inh interf inactive
Cc1nc(N)ncc1-c1ccc2c(c1)OCO2	none
C[C@H]1CN([C@@H](C)CO)C(=O)Cc2cc(NC(=O)CCC(F)(F)F)ccc2O[C@H]1CN(C)Cc1ccc(-c2ccccc2)cc1	Apaf-1 inh 40.8 (no result: ANO1 block, FID counter) | Apaf-1 inh conf inactive | Rh110 quench inactive
Cc1cccc(N2CCN(C(=O)C3CCN(c4ncnc5c4nc4n5CCCCC4)CC3)CC2C)c1 (stereo not drawn)	none
COc1cc(NC(=O)OCc2ccccc2)c2ncccc2c1	none (no result: ANO1 block, UBC13 inh, Apaf-1 inh, FID counter)
CNC(=S)N/N=C/c1ccco1	none
CSc1ccc(/C=C(\C#N)C(=O)Nc2cccc(C)c2)cc1	none
C[C@H]1CN=C(Nc2ccccc2)N1CC1CCC1	none
CCOC(=O)COc1cc2c(C(=O)OCC)c(C)oc2cc1Br	none
COc1nc(N/N=C/c2ccc(-c3ccccc3[N+](=O)[O-])o2)nc(N2CCOCC2)n1	Apaf-1 inh 54.4 | Apaf-1 inh conf inactive | Rh110 quench inactive
Nc1c(C(=O)NCc2ccc3c(c2)OCO3)c2nc3ccccc3nc2n1CCCN1CCOCC1	Apaf-1 inh 90.3 | Apaf-1 inh conf 44.1 | Rh110 quench inactive | Apaf1 inh interf inactive
Cc1ccc(NC(=O)CSC2=C(C#N)C(c3ccco3)C3=C(CC(C)(C)CC3=O)N2)cc1 (stereo not drawn)	none
COC(=O)CCC(=O)OC1(C)C(=O)C2=CN(C3CCCC3)C(c3ccc(OC)cc3)=CC2=C(Br)C1=O (stereo not drawn)	Apaf-1 inh 64.1 (no result: FID counter) | Apaf-1 inh conf 76.8 | Rh110 quench inactive | Apaf1 inh interf inactive
Cc1nn(CC(=O)NC2(C#N)CCCCC2)c(C)c1[N+](=O)[O-]	none (no result: ANO1 block, FID counter)
Nc1c(C(=O)NCCN2CCOCC2)c2nc3ccccc3nc2n1CCc1ccccc1F	Apaf-1 inh 43.3 | Apaf-1 inh conf inactive | Rh110 quench inactive
C[C@H]1[C@H](C)CC[C@]2(C(=O)O)CC[C@]3(C)C(=CC[C@@H]4[C@@]5(C)CC[C@H](O)C(C)(C)[C@@H]5CC[C@]43C)[C@H]12	none (no result: FID counter)
Cc1cc(/C=N/n2cnnc2)c(C)n1-c1ccc(OCc2ccc(Cl)cc2Cl)cc1	ANO1 block 100, Apaf-1 inh 46 | Apaf-1 inh conf inactive | Rh110 quench inactive
O=c1cc(-c2ccc(Br)cc2)[nH][nH]1	none
COc1ccc(/C=N/NC(=O)CCn2cnc(-c3ccccc3)c2-c2ccccc2)cc1	Apaf-1 inh 54 | Apaf-1 inh conf 44 | Rh110 quench inactive | Apaf1 inh interf inactive
CCCCNc1c(-c2ccc(OC)c(SC(C)CC)c2)nc2cnccn12 (stereo not drawn)	none (no result: ANO1 block, UBC13 inh, Apaf-1 inh, FID counter)
Cn1ncc(N=Cc2c(O)ccc3ccccc23)c1C(=O)N1CCOCC1	none
CC1=NN(c2ccccc2)C(=O)C1	Apaf-1 inh 41.3 | Apaf-1 inh conf inactive | Rh110 quench inactive
O=C1Nc2cc(Cl)c(Cl)cc2N(O)N1c1cccc(Cl)c1	Apaf-1 inh 44.2 | Apaf-1 inh conf inactive | Rh110 quench inactive
CN(Cc1ccc(OC(F)F)cc1)C(=O)c1cccc(S(=O)(=O)N2CCN(Cc3ccccc3)CC2)c1	none (no result: ANO1 block, UBC13 inh, Apaf-1 inh, FID counter)
COc1ccc(Nc2ccc(OC)cc2)cc1	Apaf-1 inh 79.9 | Apaf-1 inh conf inactive | Rh110 quench inactive
CCOC(=O)c1[nH]c2ccc(OC)cc2c1N=CN(C)C	none
CCOC(=O)C1CCCN(C(=O)CCc2nc3sc4c(c3c(=O)[nH]2)CCCC4)C1 (stereo not drawn)	none (no result: ANO1 block, FID counter)
CC(=O)Nc1ccc(NC(=O)c2ccccc2CCc2ccccc2)cc1	none
CCCc1cc(-c2[nH]ncc2-c2ccc(C(=O)OCC)o2)c(O)cc1O	none
Cc1ccc(S(=O)(=O)c2nc(Nc3ccccc3)sc2Cl)cc1	none (no result: ANO1 block, UBC13 inh, Apaf-1 inh)
COc1cc(NC(C)CCCN)c2ncccc2c1 (stereo not drawn)	Apaf-1 inh 92 (no result: FID counter) | Apaf-1 inh conf inactive | Rh110 quench inactive
COCCn1c(N)c(C(=O)NCC2CCCO2)c2nc3ccccc3nc21 (stereo not drawn)	Apaf-1 inh 75.1 | Apaf-1 inh conf inactive | Rh110 quench inactive
CSc1nnc(CCNS(=O)(=O)c2ccccc2Br)n1C	none
CCN(CC)c1ccc(/C=N/n2c(C)nc3ccccc3c2=O)cc1	none
CCCN1C(=O)/C(=C/c2cc(C)n(C)c2C)SC1=Nc1ccc(OC)cc1	Apaf-1 inh 40.7 | Apaf-1 inh conf inactive | Rh110 quench inactive
O=C1Cc2cc([N+](=O)[O-])ccc2N1c1c(Cl)cccc1Cl	Apaf-1 inh 43.2 | Apaf-1 inh conf inactive | Rh110 quench inactive
COc1ccc(C2=CC(=O)C[C@H](c3ccc(F)cc3)C2)c(OC)c1	none (no result: ANO1 block, FID counter)
Cc1ccc(-n2cc(CN(C)Cc3ncc[nH]3)c(-c3cccc(C)c3)n2)cc1	none
COc1cc2[nH]c3c(c2cc1OC)CCN1CCCC[C@@H]31	none (no result: FID counter)
